CHRM5 agonist: agonists of human muscarinic M5 receptor (CHRM5); P08912; actives 0.19% (n = 360,000); activation, % at 3 µM; CHO-K1 hM5 cells, Fluo-8 calcium fluorescence; 0% DMSO wells, 100% maximal acetylcholine response;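 active means activation above the run's mean over test compounds plus 3 SD, cut at about 23% in these data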;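 further: signal is peak over basal fluorescence ratio across the kinetic read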
Target sequence (P08912 whole entry, looked up): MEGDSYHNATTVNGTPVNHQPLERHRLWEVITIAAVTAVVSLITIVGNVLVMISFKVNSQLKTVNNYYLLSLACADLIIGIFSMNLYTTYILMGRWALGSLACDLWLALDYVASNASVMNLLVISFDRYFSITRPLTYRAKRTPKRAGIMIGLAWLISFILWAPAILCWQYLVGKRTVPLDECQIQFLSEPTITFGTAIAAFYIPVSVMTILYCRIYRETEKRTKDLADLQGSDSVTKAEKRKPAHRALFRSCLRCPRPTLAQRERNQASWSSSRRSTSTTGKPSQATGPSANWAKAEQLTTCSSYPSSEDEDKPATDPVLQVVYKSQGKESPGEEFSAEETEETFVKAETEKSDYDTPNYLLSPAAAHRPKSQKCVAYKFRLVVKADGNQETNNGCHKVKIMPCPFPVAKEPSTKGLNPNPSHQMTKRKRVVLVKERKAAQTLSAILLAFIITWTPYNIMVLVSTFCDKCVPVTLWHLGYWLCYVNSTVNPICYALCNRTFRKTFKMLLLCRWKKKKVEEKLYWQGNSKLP
M1 ag: human M1 muscarinic receptor agonism; CHO-K1 hM1, Fluo-8 calcium fluorescence, agonist mode; 0% DMSO, 100% acetylcholine EC100; activation, % at 3 µM; actives 0.33% (n = 360,000); AID 588814;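 active means activation above the run's mean compound activation plus 3 SD, cut at about 16% in these data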;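 further: peak over basal fluorescence ratio within a 140 s kinetic read after compound addition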
CHRM1 PAM: potentiates human M1 receptor response to acetylcholine | actives 0.088% (n = 360,000) | CHO-K1 hM1, Fluo-8 calcium fluorescence, ACh EC20; 0% = ACh EC20, 100% = maximal ACh | activation, % at 3 µM | P11229; in the data active means activation above about 19%, passing the limit was not always enough
CHRM1 antagonist: human CHRM1 antagonism | inhibition, % at 3 µM | CHO-K1 hM1, Fluo-8 calcium fluorescence, ACh EC80 antagonist | actives 1.3% (n = 360,000);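 active means percent inhibition above its own plate's cutoff, namely the mean of that plate's compound wells plus 3 SD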;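 further: peak over basal fluorescence ratio during 140 s after agonist addition; 0% = ACh EC80 plus DMSO and 100% = DMSO alone without agonist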
CHRM5 antagonist: CHRM5 antagonism in calcium assay; P08912; CHO-hM5 cells, Fluo-8 calcium fluorescence, ACh EC80; inhibition, % at 3 µM; actives 0.59% (n = 360,000);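 active means inhibition above a per-plate cutoff, the mean of that plate's test compounds plus 3 SD, cut at about 27% in these data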;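 further: 0% = acetylcholine EC80 with DMSO and 100% = DMSO without agonist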
M5 PAM: CHRM5 positive allosteric modulation; CHO-K1 hM5, Fluo-8 calcium, ACh EC20 PAM; 0% = ACh EC20, 100% = ACh EC100; activation, % at 3 µM; actives 0.3% (n = 360,000);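 active means activation above the run cutoff, the mean activation of all test compounds plus 3 SD, cut at about 18% in these data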
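System: CHO-K1 cell line with stable human muscarinic M5 receptor expression | Also added: EC20 acetylcholine as agonist stimulus | Compound: One concentration, 3 µM final (nominal) | Timing: Fluo-8 loading 80 min at 37 °C plus 30 min room temperature | Measured by: Fluo-8 calcium dye fluorescence, kinetic read | Read-out basis: % activation, ACh-normalized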
* hit, by the source's call; nt = not tested or not shown. Sampled rows, rich in hits. Any-hit rate of the full collection: about 2%.

SMILES | CHRM5 agonist | M1 ag | CHRM1 PAM | CHRM1 antagonist | CHRM5 antagonist | M5 PAM
O=C1NC[C@H](c2ccccc2)OC(=O)[C@@H](Cc2ccc(F)cc2)CC/C=C/C[C@H]1CC(=O)N(CCO)Cc1ccccc1 | 5 | -3 | -16 | 32* | 21 | -39
CN1CCN(CC(=O)Nc2c(C(=O)c3ccccc3)oc3ccccc23)CC1 | -8 | -14 | -38 | 60* | 2 | 1
OCCN(Cc1ccccn1)Cc1ccccn1 | -3 | -12 | -32 | 72* | -3 | 2
CC(C(=O)NCC1(c2ccccc2)CCCC1)N1CCCC1 (centres undefined) | -7 | -9 | -22 | 97* | 12 | -12
COc1ccc(CNCCCn2cnc3c(SC)ncnc32)cc1 | -1 | -7 | -1 | -9 | -8 | 10
CC1CCN(c2ccc3c(c2)S(=O)(=O)c2cccc(C(=O)NCc4cccc(F)c4)c2C3=O)CC1 | 6 | 1 | -9 | 18 | 15 | -9
C=CCN1C=C/C(=C\C=C(C#N)C#N)c2ccccc21 | 2 | -2 | -1 | -1 | 6 | -5
O=C(NCCN1CCCCC1)/C(=C/c1ccco1)NC(=O)c1ccccc1 | -3 | -2 | 31* | -28 | -4 | 6
COc1ccc(C2(C)NC(=O)N(CC(=O)c3cc(C)n(C4CC4)c3C)C2=O)cc1 (centres undefined) | 42* | 40* | 5 | 0 | 0 | -7
COc1cc(/C=N/NC(=O)/C(=C/c2ccccc2)CCO)ccc1O | -1 | -4 | 4 | 0 | 1 | -3
CC(=O)NC(c1ccccc1)c1cc([N+](=O)[O-])c2cccnc2c1O (centres undefined) | 3 | 1 | -2 | 24 | -13 | 22*
Cc1cccnc1C(NC(=O)C1CCN(Cc2ccc(Oc3ccccc3)cc2)CC1)c1ccccc1 (centres undefined) | -3 | -9 | -20 | 27* | 16 | -19
CCOc1ccc(/C=C/C(=O)c2ccccc2)cc1 | -3 | -4 | 8 | -8 | -1 | -2
Cn1c(CCC(=O)OCC(=O)Nc2ccc(Oc3ccccc3)cc2)nc(=O)c2ccccc21 | -6 | -11 | -29 | 37* | 2 | 1
Cc1cc(/C=C\c2ccc3cc(N(C)C)ccc3[n+]2C)c(C)n1-c1ccccc1 | 10 | 26* | -28 | 90* | 40* | -17
CCOC(=O)C1CCN(C(=O)c2cccc(C(=O)N3CCC(C(=O)OCC)CC3)c2)CC1 | 2 | 4 | -1 | 1 | 14 | -5
CC(C)CC1=NN2C(=N)/C(=C\c3coc4ccccc4c3=O)C(=O)N=C2S1 | 158* | 125* | -31 | 45* | 48* | -25
COc1cccc(/C=C/C(=O)OCC(=O)NCCCc2ccccc2)c1OC | 3 | -4 | -2 | 8 | 7 | 6
Cc1ccc(S(=O)(=O)N2C[C@@H](C)[C@]3(C2)[C@H](O)[C@H](OC(=O)NCc2ccccc2F)C[C@H]2C(=O)N(c4ccccc4)C(=O)[C@H]23)cc1 | 1 | -5 | -6 | 4 | 8 | -2
O=C(CCCCCn1c(=S)[nH]c2ccc(Br)cc2c1=O)NCC1CCCO1 (centres undefined) | 2 | -4 | 4 | -4 | 3 | -4
O=C(Cc1ccc(NS(=O)(=O)c2cccc(C(F)(F)F)c2)cc1)NCCN1CCOCC1 | 2 | -5 | 6 | -2 | -14 | 6
CCOc1ccc(-c2c(C(=O)N/N=C/c3ccsc3)nnn2-c2nonc2N)cc1 | 15 | 28* | 9 | -8 | 11 | -5
COC(=O)c1ccc(CNC(=O)COC(=O)CCN2C(=O)C3CC=CCC3C2=O)cc1 (centres undefined) | -1 | -4 | 6 | -6 | 10 | -3
O=C(NCc1cc(C(F)(F)F)ccc1Cl)c1cccc2c1C(=O)c1ccc(N3CCC(N4CCCCC4)CC3)cc1S2(=O)=O | 5 | -2 | -28 | 32* | 5 | -6
COc1cc(S(=O)(=O)NCc2ccncc2)ccc1Br | 2 | 6 | -5 | 23 | 35* | -16
SMILES | CHRM5 agonist | M1 ag | CHRM1 PAM | CHRM1 antagonist | CHRM5 antagonist | M5 PAM
CCOC(=O)c1c(C)[nH]c(C(=O)OCC(=O)Nc2sccc2C(N)=O)c1C | 0 | 0 | -16 | 31* | 6 | -20
COc1cccc(C(C(=O)NCc2ccccc2)N2CCN(C(=O)C3CCCO3)CC2)c1OC (centres undefined) | 0 | nt | nt | nt | 8 | 0
CCCOc1ccc(C(=O)NC(=S)NNC(=O)c2c(-c3ccccc3)noc2C)cc1 | 19 | 97* | -23 | 62* | 16 | -16
CC(C)C[C@H]1CN(CCCC[C@@H]2CNC(=O)C(=O)N2Cc2ccccc2)C(=O)C(=O)N1CCc1ccccc1 | -1 | nt | nt | nt | -3 | 2
CC(C)(C)c1ccc(-n2ncc3c2CCCC3NC(=O)CCCn2cncn2)cc1 (centres undefined) | 0 | 0 | 1 | -2 | 13 | -9
O=C(C[C@H]1C/C=C\CC[C@H](Cc2ccc(F)cc2)C(=O)O[C@@H](c2ccccc2)CNC1=O)N[C@@H](CO)Cc1ccccc1 | 2 | 0 | -5 | 17 | 16 | -21
O=[N+]([O-])c1ccc(Sc2ccccn2)nc1 | -2 | -3 | -2 | 9 | 6 | 0
CCN(CC#CCC1(O)c2ccccc2-c2ccccc21)CCO | -6 | -7 | -1 | -1 | 9 | -5
COc1ccc(/C=N/NC(=O)/C(=C/c2ccccc2)CCO)cc1 | -1 | -5 | 29* | 2 | 9 | -4
C=CCc1ccccc1OCC(O)CN1CCN(c2ccc(C)cc2)CC1 (centres undefined) | 1 | -2 | -7 | 7 | -3 | 6
CCOc1cccc(CN2CCCC(C(=O)Nc3cccc(-n4cccn4)c3)C2)c1 (centres undefined) | -3 | -5 | -4 | 5 | 9 | -1
CC1(C(=O)NS(=O)(=O)c2cccc(C#N)c2)CCN1C(=O)CCC1CCCC1 (centres undefined) | 0 | -1 | 11 | -13 | 0 | 0
CCCc1cc(=O)oc2cc(C)cc(OCC(=O)N3C[C@H]4C[C@@H](C3)c3cccc(=O)n3C4)c12 | -1 | -5 | 6 | -4 | 0 | -5
CC(=O)NS(=O)(=O)c1ccc(NC(=O)c2ccccn2)cc1 | -1 | 0 | 8 | -2 | 5 | -2
CN(C)/C=N/c1sc2c(c1C#N)CC(C)(C)NC2(C)C | -1 | -3 | 23* | -17 | 6 | -2
CCOC(=O)N1CCN(CC(O)COc2ccccc2C(C)C)CC1 (centres undefined) | -13 | 20* | -5 | -2 | 0 | -4
O=C(CN1C(=O)S/C(=C/c2cccs2)C1=O)N1CCCC1 | 0 | -5 | 5 | -5 | 8 | 2
Cc1cccc(NC(=O)c2cc(-c3ccc(C)s3)nc3ccccc23)n1 | -1 | -2 | -12 | 23* | 19 | -18
C#CCOCCOCCOCCNc1nc(N2CCN(C(=O)CCCCCCCCCCNC(=O)[C@H]([C@@H](C)CC)n3cc(CCCCCN)nn3)CC2)nc(N2CCN(C(=O)CCCCCCCCCCNC(=O)[C@H](CO)n3cc(CCCCCN)nn3)CC2)n1 | 3 | 19* | -21 | 12 | 0 | 0
